Laboratory results: the EternaBench riboswitch data

System: MS2 coat protein
Assay: apparent Kd, MS2 coat protein; higher = weaker binding; RNA-MaP array; FMN 200 µM where present
Outline: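 Two titrations, one without ligand and one with constant ligand, were run with SNAP-549-labelled MS2 coat protein from 0.7 or 1.5 nM, doubling to 3 µM. The targets were designs transcribed by stalled E. coli RNA polymerase on Illumina sequencing-chip clusters, in 100 mM Tris-HCl pH 7.5, 80 mM KCl, 4 mM MgCl2, BSA, DTT, yeast tRNA and Tween-20. The apparent Kd is the median of filtered per-cluster binding-curve fits, with green signal normalised to red-channel RNA signal and control-cluster median Fmax.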

[1] = designed as: OFF switch for flavin mononucleotide, no ligand
[2] = ligand present: flavin mononucleotide, designed as: OFF switch for flavin mononucleotide
[3] = designed as: ON switch for flavin mononucleotide, no ligand
[4] = ligand present: flavin mononucleotide, designed as: ON switch for flavin mononucleotide

Row | Sequence | apparent Kd [1] | apparent Kd [2] | apparent Kd [3] | apparent Kd [4]
1 | ACAUGAGGAUCACCCAUGUGAGGAUCUCCCAUGUUAUAUUUCAGAAGGCUCGUGUGUUUGAUGAGAGAGGAUAUGGAAUAUACG | 73.7 nM | 49.7 nM |  | 
2 | CAGUACUGAGGAUAUACAUGAGGAUCACCCAUGUGUUCCAGCUAGGGAACUAGCAAAAGUAGAAGGCAGUACUG | 22.4 nM | 437 nM |  | 
3 | UUAUUUAGUGUGAGGAUAUGCUGGUCCUUGGAUCAGCAGAAGGCACAUGAGGAUCACCCAUGUAAUAUAUUAAU | 91 nM | 305 nM |  | 
4 | AGCUACGUUUCGUAGCAGUGUCAUCGAGAAGGCCUCAUUACAUGAGGAUCACCCAUGUGGACAUGGGAGGAUAUCGAUGAUACA |  |  | 487 nM | 212 nM
5 | AGAUGACAAGGAUAUACUCGGGAUGCUAGUCGCGAAGAAGCACAUGAGGAUCACCCAUGUAGAAGGUGUAAGAA | 122 nM | 128 nM |  | 
6 | UAUUUUAACUAAGGAUAUCUGUAUUAUGUUGAAACAUGAGGAUCACCCAUGUUCAUGAUAUUAUAGGAGAAGGUAGAUGAAUAA |  |  | 6.75 nM | 6.01 nM
7 | GUUUGUUAUUAGAAGGUGCCGGCGAGAGCCGCAACAUGAGGAUCACCCAUGUGUCGGUGACGACGCAAGGAUAUGGUGGUGGAU |  |  | 308 nM | 140 nM
8 | AUGCAACAUGAGGAUCACCCAUGUGAGGAUAUCGUAUAAUACUGUUGAAAGAGUUAGACGAGAAGGCACACCGU | 28.2 nM | 54 nM |  | 
9 | AUUUAAAUGUCAGGAUAUGGUAGUUUAUACUUAUCAGAAGGGAUAAUUAUACUCAAGUACAUGAGGAUCACCCAUGUUAAAUCA |  |  | 30.5 nM | 15.8 nM
10 | GCGGGACGUCGAGGAUAUGGGUGUGCGAGUCUUGGCACUGGACAUGAGGAUCACCCAUGUCGCUUCCAGAAGGCGACGUCCCUA |  |  | 34.8 nM | 6.67 nM
11 | AUAAAACAUGAGGAUCACCCAUGUCAACAAAGUCGAGGAUAUGGGCAAAUAAAAUAAGAACCAGAAGGCGAAUAAU |  |  | 398 nM | 36.6 nM
12 | AGCCUACAUGAGGAUCACCCAUGUCAGGAUAUCUCGCGACAUGUCAAGUUCACGUUGCAGAGAAGGGACUCGGG | 56.6 nM | 63.6 nM |  | 
13 | UCACGGGUUUGAGGAUAUAUAUUUAUUAUUUUAAUAGAAGGCAAAGAGAUAGUUUUUUCACUAUACAUGAGGAUCACCCAUGUU | 41.5 nM | 36 nM |  | 
14 | AUACUCAUGUAAGGAUAUGCAGCCGUUUCGGCUGCAGAAGGUACUAUAAUACAUGAGGAUCACCCAUGUCUCUCGCCUUGCGAG |  |  | 710 nM | 89.7 nM
15 | CUUUUGUGAGGAUAUCAGUAGUAAAUAAAUAAAAUUUCUACUGAGAAGGCACAUGAGGAUCACCCAUGUUCCUC | 38.5 nM | 220 nM |  | 
16 | GUUUCACAUGAGGAUCACCCAUGUGAGGAUAUGGUUUCGCUGGCCGUAGCCAGUGGAACCAGAAGGCGCAUGAU | 36.5 nM | 41.3 nM |  | 
17 | UCGCGGGUGCAGAAGGGAUAGGCCUAUUUUCGUGGUAUCCAAACUUAACAUGAGGAUCACCCAUGUCAGGAUAUGCCCACGCGA | 8.72 nM | 10.7 nM |  | 
18 | CCCUCACAUGAGGAUCACCCAUGUGAGGAUAUGCAUUCCAAAGCGAGCUUUGAGAAGAGUAGAAGGCACUGGUG | 17.1 nM | 19.9 nM |  | 
19 | UUUAUUUCGGCAGGAUAUACAUGUAUAUAUAUUUCUUCAUAUCUUAUUACAUGAGGAUCACCCAUGUAGAAGGGCCUUCUUCUC | 65.6 nM | 80.5 nM |  | 
20 | UGGUACAUGGGAGGAUAUCCUCAAGAGACAUGAGGAUCACCCAUGUAUUAUAAGCCGAAAGGCAUGGAGAAGGCCCAUGUACCU |  |  | 75.4 nM | 19.5 nM
21 | ACGCGAUGGGAGAAGGUACUUUAAUUAGGUUACACAUGAGGAUCACCCAUGUAAGGAUAUCCCAUCGUUAAAUAUUAUACAGCA | 6.16 nM | 5.41 nM |  | 
22 | AAAACAUGAGGAUCACCCAUGUAAAGAUCGGUCGAUGAAGGUGAGGAUAUACAAAACUUUAUGGAGUAGAAGGCACUGGGUUGA |  |  | 185 nM | 69.8 nM
23 | GGUACUCAAAGAGUACCAAUACGUACAUGAGGAUCACCCAUGUAGGAUAUGCUACUCAAAGAGUAGCAGAAGGACAUGUGCCUA | 12.7 nM | 31 nM |  | 
24 | GGUACCAACACAGGAUAUGCUAUCCUUUGGGUAGCAGAAGGGUGAAACAUGAGGAUCACCCAUGUGGUGCCAGGGCGUGAGCCC |  |  | 1460 nM | 96.2 nM
25 | UUCGCUAAGGUGUAGCGAGACACGCAAGAAGGGUGAUGCACAUGAGGAUCACCCAUGUAAGCCUUACAGGAUAUUGCUUGCCGA |  |  | 899 nM | 211 nM
26 | CCUGAGUCAGGAUAUUGUACCGGCCUGAAGCCAAGCCGACCCAAGAAGGGACAUGAGGAUCACCCAUGUGAAAA | 21.3 nM | 22.9 nM |  | 
27 | ACAUUCACUCGACUGGUUCUUAACAUGAGGAUCACCCAUGUAGAGGAUAUAGGAAUUCUGGGUUCCUAGAAGGCUACGUGAGUG | 15.9 nM | 76.7 nM |  | 
28 | GCGUAACAUGAGGAUCACCCAUGUACCCGAGAAUUCGGGUCGAGAAGGGUGACCGGUCGUUUGGCACAGGAUAUCGACGUUGUG |  |  | 19.4 nM | 14.5 nM

Row | Sequence | apparent Kd [1] | apparent Kd [2] | apparent Kd [3] | apparent Kd [4]
29 | AUCUUGUAAGGAUAUCGUGCAAGUUUCAAAAGAGGCUUGUGCGAGAAGGUACAUGAGGAUCACCCAUGUAGGUU | 26.2 nM | 71.2 nM |  | 
30 | UGGUGUGAAGGAUAUACAUGAGGAUCACCCAUGUAUGAGGUGGAGGUUGAGGUGGAGGGUAGAAGGUCAGGUGG | 27.3 nM | 27 nM |  | 
31 | ACUGUCGCGUGAGGAUAUGGUCUGCAGUGCUGACCAGAAGGCAUGUCGAUAGACAUGAGGAUCACCCAUGUGGUUAGGGCGGCA |  |  | 933 nM | 467 nM
32 | AUCAGCUCGUCAGGAUAUACGUCACUGCGUGAGCAGUGUGGUAAGAUCACAUGAGGAUCACCCAUGUAGAAGGGACGAGCUGAU | 13.6 nM | 271 nM |  | 
33 | AGUUCUUGUGAAGGAUAUACGGCGGGUCGCGCAGUAGAAGGUCACAUGAGGAUCACCCAUGUCGACAUUGUGCAGUAUCGACAA | 82.9 nM | 465 nM |  | 
34 | GCGCAGCCGGGUGAGGAUAUCGGUGGUAAAACAUGAGGAUCACCCAUGUCCGAAGCUCGGACUUCCGAGAAGGCGCCCAGCUGCA |  |  | 115 nM | 14.4 nM
35 | GCACUCAAGUUAGGAUAUGGAUCGGAAAACGAUCCAGAAGGAAUAUGGGAACAUGAGGAUCACCCAUGUUCCAGAAACGAGUGC |  |  | 62.5 nM | 30.4 nM
36 | CGGGUCUGAGGAUAUCCAUCUUCAUACAUGAGGAUCACCCAUGUUUACCUUUGGGUUUUUGGAGAAGGCAGUUUUC | 43.5 nM | 74.6 nM |  | 
37 | ACCCGCAAACGUUGGAAUCGUAAGAGAAGGUGGACAUGAGGAUCACCCAUGUGCAUCCUGCGUUCCAAGGAUAUCUUACUGAAU | 10.9 nM | 48 nM |  | 
38 | GAGGUGUUAGGAUAUCGGAGAUGGAGACCGACGGGAUGAGCCGAGAAGGAACAUGAGGAUCACCCAUGUAGGUG | 461 nM | 283 nM |  | 
39 | ACAGAAGCACCCGGAACCGGACAAUGAGAAGGCCACGCACAUGAGGAUCACCCAUGUAAAGCUAUGGAGGAUAUCAUGAUGGAU |  |  | 40.3 nM | 5.64 nM
40 | UCUGUCCUUGUCAGGAUAUCGAUGGUAAGACCAUGCGAGAAGGGACAUGAGGAUCACCCAUGUUCGACCUGGGU | 176 nM | 222 nM |  | 
41 | CCAUUUCAGUAAGGAUAUAUAAACAUGACGAUACAUGAGGAUCACCCAUGUGUAGAAGGUACUAAUACAUAUAAUGCAAUGUUC | 16.6 nM | 15.7 nM |  | 
42 | GGACAUUUACAGAAGGGCAAGUUGGAUCGCGGAUAACGCGAUCCGACUUGCAGGAUAUGUUGAACAUGAGGAUCACCCAUGUCC |  |  | 12 nM | 9.8 nM
43 | AAUAUGUUGCAGAAGGUUAUAUUUUUUUAGUACCUCAUGACAUGAGGAUCACCCAUGUUUUUGUUGAAGGAUAUGCAAUAUAUU | 17.1 nM | 14.3 nM |  | 
44 | ACACGACAUGAGGAUCACCCAUGUUUCCGAUUCACAGGAUAUGGGACAUCCGGAGGGUGACCAGAAGGGUGACUCG |  |  | 151 nM | 28.3 nM
45 | GUCCCGAGGGAGAAGGGCUAGAAGGUCCAGCUUAUGUGUGUUGCAACAUGAGGAUCACCCAUGUAGCAGGAUAUCCCUUGUACA | 18.1 nM | 39.6 nM |  | 
46 | UUGGACGUCGUAGGAUAUGUAGGAUAUUCCUACAUGAGGAUCACCCAUGUUGACAUGGAAGAAGGACAGAAGGACGAUAUCCAU |  |  | 289 nM | 5.01 nM
47 | CCUAUUAGAAAAUAGACGAAGUGGCCAGAAGGUGAAUGCCACAUGAGGAUCACCCAUGUUUCGAUCAAGGAUAUGGUUUCUCAC |  |  | 630 nM | 203 nM
48 | CUCAUGUAAGGAUAUCAGUAGUAAAAAAAUAAAAUUACUACUGAGAAGGUACAUGAGGAUCACCCAUGUCCUUC | 96.1 nM | 56.2 nM |  | 
49 | UAUACUUACGAAGGAUAUGGUUACAUGAGGAUCACCCAUGUAUGUAUAUUGAUCUUGUAUCUUAACCAGAAGGUCGUCACUAUA | 26.3 nM | 23.4 nM |  | 
50 | GUAGCAUAAUUAGGAUAUUCAGCGAAUAGAUUGACAUGAGGAUCACCCAUGUGGCGAAAGCCGAGGGAGAAGGGAUAAUGCUAC |  |  | 157 nM | 61.1 nM
51 | AGCAAGUCAGGAUAUGCGAAGUCAGGACACACACUGACGAAGCAGAAGGGACAUGAGGAUCACCCAUGUAAGCA | 29.1 nM | 42.9 nM |  | 
52 | AACUCGUCAGGAUAUGCGCGCAGAUAAUACGCUUCGCAAUUGCAGAAGGGACAUGAGGAUCACCCAUGUAAAUA | 29.8 nM | 32 nM |  | 
53 | CGGUCGAUAUCAGGAUAUCGUUUAAUUACAUGAGGAUCACCCAUGUUGACAUGGAAUAUAACAUGCGAGAAGGGAUUACGAUCG |  |  | 13.9 nM | 9.85 nM
54 | AGCAUGCUUGGGUAACCUGGCACAUGAGGAUCACCCAUGUGACAGGAUAUCGACGUAGAUGACGACGAGAAGGGUCUGAUGGGU | 7.61 nM | 12.3 nM |  | 
55 | UUAAAUCAUGUAGGAUAUGCAUGGCGAAGCUACGCAGAAGGACAUGAGGAUCACCCAUGUUAUAGCGACCAAGUAAGGUUGCAA | 91.6 nM | 197 nM |  | 
